≈ marks a conversion by molar mass, not a printed value. Calls of active or inactive are those of the source. The rule behind the calls is not given here.
What was measured:
Pseudomonas aeruginosa [1] = test: Antimicrobial activity against Pseudomonas aeruginosa ATCC […] assessed as growth inhibition by microdilution assay; type: functional
Summary of the method: (§1)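 Twofold serial microdilution of peptide (stocks 2 mg mL−1, diluted to 512 μg mL−1 in water with 10% DMSO) in strain medium, about 1 × 10^4 cfu per well. Media: TSB 20 h 37 °C (S. aureus, L. monocytogenes, B. subtilis, E. faecalis); LB 20 h 37 °C (P. aeruginosa, S. enterica, E. coli); Brucella 48 h 37 °C (C. coli). A595 read; MIC = lowest concentration with no visible growth; triplicate.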

[2] = Hemolytic activity in human erythrocytes at 128 ug/ml measured after 1 hr by absorbance based assay relative to control; type: toxicity, cell-based, Erythrocyte; conditions: at 128 µg/mL, read-out: Activity
Summary of the method: (§2)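 Washed human donor erythrocytes at 1% hematocrit in PBS pH 7.4 exposed to twofold peptide dilutions (final 2–256 μg mL−1, up to 1% DMSO) for 1 h at 37 °C. After centrifugation, supernatant A405 read. % hemolysis relative to PBS (0%) and 1% Triton X-100 (100%). Triplicate; mean ± SEM.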

Staphylococcus aureus [3] = test: Antimicrobial activity against Staphylococcus aureus ATCC 6538 assessed as diameter of growth inhibition at 128 ug/ml by radial diffusion assay; type: functional; conditions: dose 128 µg/ml
Summary of the method: (§3)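 Agar well diffusion. Overnight cultures inoculated at 1% into 0.75% soft agar (TSB for S. aureus, LB for P. aeruginosa). Each well received 80 μL of peptide at 128 μg mL−1 in water with 10% DMSO; 10% DMSO served as negative control. Inhibition zone diameter scored after strain-specific incubation.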

Bacillus subtilis = test: Antimicrobial activity against Bacillus subtilis ATCC 23957 assessed as growth inhibition by microdilution assay; type: functional; summary of the method: as §1
Pseudomonas aeruginosa [4] = test: Antimicrobial activity against Pseudomonas aeruginosa ATCC […] assessed as diameter of growth inhibition at 128 ug/ml by radial diffusion assay; type: functional; conditions: dose 128 µg/ml; summary of the method: as §3
Escherichia coli = test: Antimicrobial activity against Escherichia coli ATCC 25922 assessed as growth inhibition by microdilution assay; type: functional; summary of the method: as §1
Staphylococcus aureus [5] = test: Antimicrobial activity against Staphylococcus aureus ATCC 6538 assessed as growth inhibition by microdilution assay; type: functional; summary of the method: as §1
Enterococcus faecalis = test: Antimicrobial activity against Enterococcus faecalis ATCC 29212 assessed as growth inhibition by microdilution assay; type: functional; summary of the method: as §1
Campylobacter coli = test: Antimicrobial activity against Campylobacter coli ATCC 33559 assessed as growth inhibition by microdilution assay; type: functional; summary of the method: as §1
Listeria monocytogenes = test: Antimicrobial activity against Listeria monocytogenes ATCC 19111 assessed as growth inhibition by microdilution assay; type: functional; summary of the method: as §1
[6] = Cytotoxicity against human Caco-2 cells assessed as inhibition of cell viability incubated for 48 hrs by Cell Titer GLO assay; type: toxicity, cell-based
Summary of the method: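 Caco-2 cells in DMEM with 10% FCS, seeded 25 000 per well, adhered overnight, then given peptide at 2–256 μg mL−1 in complete medium for 48 h at 37 °C, 5% CO2. Controls: cisplatin 125 μM; 0.1% DMSO medium. Viability by ATP luminescence (CellTiter-Glo) versus untreated cells; IC50 from dose–response; mean ± SEM of at least three independent experiments.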

[7] = Hemolytic activity in human erythrocytes at 256 ug/ml measured after 1 hr by absorbance based assay relative to control; type: toxicity, cell-based, Erythrocyte; conditions: at 256 µg/mL, read-out: Activity; summary of the method: as §2
Clostridium perfringens = test: Antimicrobial activity against Clostridium perfringens ATCC 3628 assessed as growth inhibition by microdilution assay; type: functional
Summary of the method: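 Broth microdilution: twofold serial peptide dilutions in reinforced clostridial medium (RCM), seeded with about 1 × 10^4 cfu per well, incubated 20 h at 37 °C. Working solution 512 μg mL−1 made from a 2 mg mL−1 stock in water with 10% DMSO. Growth read as absorbance at 595 nm. MIC taken as the lowest concentration giving complete inhibition of visible growth; run in triplicate.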

[8] = Antimicrobial activity against Salmonella enterica serovar Newport ATCC 6962 assessed as growth inhibition by microdilution assay; type: functional, Salmonella enterica subsp. enterica serovar Newport; summary of the method: as §1
Pseudomonas aeruginosa [9] = test: Antimicrobial activity against Pseudomonas aeruginosa ATCC […] assessed as growth inhibition at 128 ug/ml by radial diffusion assay; type: functional, organism-based; conditions: dose 128.0 µg/ml; summary of the method: as §3
Staphylococcus aureus [10] = test: Antimicrobial activity against Staphylococcus aureus ATCC 6538 assessed as growth inhibition at 128 ug/ml by radial diffusion assay; type: functional, organism-based; conditions: dose 128.0 µg/ml; summary of the method: as §3

CC[C@H](NC(=O)[C@@H](O)[C@@H](C)CC)C(=O)N[C@@H](CC(C)C)C(=O)N[C@H](CCCN)C(=O)N[C@H](C(=O)N[C@H](C(=O)N[C@H](C(=O)N[C@H](CCCCN)C(=O)N[C@H](C(=O)N[C@H](C(=O)N[C@@H](CCCCN)C(=O)N[C@H](Cc1ccc(O)cc1)C(=O)N[C@@H](CC(C)C)C(=O)N[C@H](C(N)=O)C(C)C)C(C)C)C(C)C)C(C)C)[C@@H](C)CC)[C@@H](C)CC
MIC (Pseudomonas aeruginosa [1]): 2 µg/mL
hemolysis at 1 h, 128 ug/ml [2]: 23.3%
Activity (Staphylococcus aureus [3]): 7 mm
MIC (Bacillus subtilis): 2 µg/mL
Activity (Pseudomonas aeruginosa [4]): 7 mm
MIC (Escherichia coli): > 128 µg/mL
MIC (Staphylococcus aureus [5]): 2 µg/mL
MIC (Enterococcus faecalis): 64 µg/mL
MIC (Campylobacter coli): 16 µg/mL
MIC (Listeria monocytogenes): 2 µg/mL
IC50 at 48 h [6]: 11.3 µg/mL (≈ 7.07 µM)
hemolysis at 1 h, 256 ug/ml [7]: 38.2%
MIC (Clostridium perfringens): 8 µg/mL
MIC [8]: > 128 µg/mL

CC[C@H](NC(=O)[C@@H](NC(C)=O)[C@@H](C)CC)C(=O)N[C@@H](CC(C)C)C(=O)N[C@H](CCCN)C(=O)N[C@H](C(=O)N[C@H](C(=O)N[C@H](C(=O)N[C@H](CCCCN)C(=O)N[C@H](C(=O)N[C@H](C(=O)N[C@@H](CCCCN)C(=O)N[C@H](Cc1ccc(O)cc1)C(=O)N[C@@H](CC(C)C)C(=O)N[C@H](C(N)=O)C(C)C)C(C)C)C(C)C)C(C)C)[C@@H](C)CC)[C@@H](C)CC
MIC (Pseudomonas aeruginosa [1]): > 128 µg/mL
hemolysis at 1 h, 128 ug/ml [2]: 23.3%
MIC (Bacillus subtilis): > 128 µg/mL
growth inhibition (qualitative call) (Pseudomonas aeruginosa [9]): inactive
MIC (Escherichia coli): > 128 µg/mL
MIC (Staphylococcus aureus [5]): > 128 µg/mL
MIC (Enterococcus faecalis): > 128 µg/mL
MIC (Campylobacter coli): > 128 µg/mL
MIC (Listeria monocytogenes): > 128 µg/mL
IC50 at 48 h [6]: 14.9 µg/mL (≈ 9.08 µM)
hemolysis at 1 h, 256 ug/ml [7]: 38.2%
MIC (Clostridium perfringens): > 128 µg/mL
growth inhibition (qualitative call) (Staphylococcus aureus [10]): inactive
MIC [8]: > 128 µg/mL

C/C=C(/NC(=O)[C@@H](O)[C@@H](C)CC)C(=O)N[C@@H](CC(C)C)C(=O)N[C@H](CCCN)C(=O)N[C@H](C(=O)N[C@H](C(=O)N[C@H](C(=O)N[C@H](CCCCN)C(=O)N[C@H](C(=O)N[C@H](C(=O)N[C@@H](CCCCN)C(=O)N[C@H](Cc1ccc(O)cc1)C(=O)N[C@@H](CC(C)C)C(=O)N[C@H](CO)C(C)C)C(C)C)[C@@H](C)CC)C(C)C)[C@@H](C)CC)[C@@H](C)CC
MIC (Pseudomonas aeruginosa [1]): 1 µg/mL
hemolysis at 1 h, 128 ug/ml [2]: 55%
Activity (Staphylococcus aureus [3]): 11 mm
MIC (Bacillus subtilis): 0.5 µg/mL
Activity (Pseudomonas aeruginosa [4]): 12 mm
MIC (Escherichia coli): 32 µg/mL
MIC (Staphylococcus aureus [5]): 2 µg/mL
MIC (Enterococcus faecalis): 2 µg/mL
MIC (Campylobacter coli): 8 µg/mL
MIC (Listeria monocytogenes): 1 µg/mL
IC50 at 48 h [6]: 6.5 µg/mL (≈ 4.07 µM)
hemolysis at 1 h, 256 ug/ml [7]: 89.9%
MIC (Clostridium perfringens): 2 µg/mL
MIC [8]: 64 µg/mL

C/C=C(/NC(=O)[C@@H](O)[C@@H](C)CC)C(=O)N[C@@H](CC(C)C)C(=O)N[C@H](CCCN)C(=O)N[C@H](C(=O)N[C@H](C(=O)N[C@H](C(=O)N[C@H](CCCCN)C(=O)N[C@H](C(=O)N[C@H](C(=O)N[C@@H](CCCCN)C(=O)N[C@H](Cc1ccc(O)cc1)C(=O)N[C@@H](CC(C)C)C(=O)N[C@H](CO)C(C)C)C(C)C)C(C)C)C(C)C)C(C)C)[C@@H](C)CC
MIC (Pseudomonas aeruginosa [1]): 2 µg/mL
hemolysis at 1 h, 128 ug/ml [2]: 1.65%
Activity (Staphylococcus aureus [3]): 11 mm
MIC (Bacillus subtilis): 2 µg/mL
Activity (Pseudomonas aeruginosa [4]): 12 mm
MIC (Escherichia coli): 32 µg/mL
MIC (Staphylococcus aureus [5]): 4 µg/mL
MIC (Enterococcus faecalis): 16 µg/mL
MIC (Campylobacter coli): 16 µg/mL
MIC (Listeria monocytogenes): 1 µg/mL
IC50 at 48 h [6]: 25.7 µg/mL (≈ 16.4 µM)
MIC (Clostridium perfringens): 4 µg/mL
MIC [8]: > 128 µg/mL
